Screening data (PubChem BioAssay)
Most compounds without a hit are left out; they make up all but 1.7% or so of the library.
DNMT1 block – human DNMT1 methyltransferase inhibitors, primary screen, biochemical, molecular beacon, fluorescence, HinP1I cleavage, uHTS; DNA (cytosine-5)-methyltransferase 1 (Homo sapiens), P26358; inhibition (reported as % activation of signal), % at 10 µM; 360,000 tested, 0.83% active; AID 588458, 2011; in the data active means inhibition above about 50%
Casp6 inh – human caspase-6 inhibitors, primary screen, biochemical, VEID-R110 fluorescence, single point, set 2; P55212; purified caspase-6, Z-VEID-R110 cleavage fluorescence; inhibition, % at 12.5 µM; 350,000 tested, 0.53% active;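 active means mean inhibition across replicates at least about 35%, with every replicate also reaching that limit, limit read from the data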;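 further: 0% = median of neutral control wells and 100% = no fluorescence left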
Target sequence (P55212 24-179 limits assumed): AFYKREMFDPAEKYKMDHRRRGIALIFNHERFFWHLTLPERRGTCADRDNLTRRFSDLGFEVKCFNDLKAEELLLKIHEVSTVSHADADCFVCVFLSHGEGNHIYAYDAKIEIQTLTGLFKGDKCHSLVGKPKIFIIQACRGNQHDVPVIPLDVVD
Target sequence (P55212 194-293 limits assumed): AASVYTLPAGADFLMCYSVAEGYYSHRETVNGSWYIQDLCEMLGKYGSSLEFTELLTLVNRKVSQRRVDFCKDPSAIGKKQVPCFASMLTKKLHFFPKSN
SUMO1 PPI mod – modulators of SUMO1 protein-protein interactions, primary screen, biochemical, uHTS. Small ubiquitin-related modifier 1 (Homo sapiens), P63165. SUMO1 binding to a labelled peptide, TR-FRET, 1 h. inhibition, % at 20 µM. 360,000 tested, 0.33% active. AID 602429, 2012; in the data active means inhibition above about 37%
Target sequence (P63165 whole entry, looked up): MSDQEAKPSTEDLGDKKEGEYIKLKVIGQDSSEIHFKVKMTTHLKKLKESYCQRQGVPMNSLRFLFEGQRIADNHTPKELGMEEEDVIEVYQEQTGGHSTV
STEP block – STEP phosphatase inhibitors, primary screen, biochemical, fluorescence intensity, uHTS. inhibition, % at 20 µM. Tyrosine-protein phosphatase non-receptor type 5 (Homo sapiens), P54829. 360,000 tested, 0.25% active. recombinant STEP, OMFP fluorogenic substrate;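 active means inhibition at 20 µM, scaled per plate between control wells, above about 37%, limit read from the data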;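 further: 0% = DMSO with enzyme and substrate and 100% = substrate only without enzyme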
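Also added – OMFP at 25 µM · Test system – STEP tyrosine phosphatase · Technique – FITC-channel fluorescence of OMFP product · Schedule – 20 min at room temperature, dark · Evaluation – control-normalized % inhibition with plate pattern correction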
LMPTP inh – LMPTP phosphatase inhibitors, primary screen, biochemical, fluorescence intensity, uHTS | recombinant LMPTP-A, OMFP fluorogenic substrate | inhibition, % at 20 µM | 360,000 tested, 0.22% active;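 active means compounds that cut the enzyme signal by at least half of the control window in the single-dose screen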;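 further: plate controls were DMSO wells with enzyme plus substrate for no effect and substrate without enzyme for full effect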
Target sequence (P24666 whole entry, looked up): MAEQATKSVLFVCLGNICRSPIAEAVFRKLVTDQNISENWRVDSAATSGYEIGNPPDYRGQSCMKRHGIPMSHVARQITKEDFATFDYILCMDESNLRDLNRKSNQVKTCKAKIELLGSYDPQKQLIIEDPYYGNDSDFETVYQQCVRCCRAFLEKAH
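Assay system: LMPTP-A phosphatase enzyme | Input: 0.625 nM enzyme | Also added: Fluorogenic phosphatase substrate OMFP at 400 µM final | Compound dosing: One test concentration per compound, 20 µM, with 3% DMSO overall | Schedule: 50 min enzyme reaction at room temperature, protected from light | Signal: Fluorescence intensity | Benchmarks: no-enzyme and uninhibited controls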
Scp-1 inhibitor – Scp-1 phosphatase inhibitors, primary screen, biochemical, colorimetric, uHTS; Carboxy-terminal domain RNA polymerase II polypeptide A small phosphatase 1 (Homo …; 340,000 tested, 0.88% active; Recombinant Scp1, phosphopeptide, malachite green phosphate absorbance; inhibition, % at 20 µM;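 active means inhibition above about 50% at 20 µM, limit read from the data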;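 further: plate controls were DMSO wells with enzyme for no effect and wells lacking enzyme for full effect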
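System: SCP-1 catalytic domain; Reagent: Phospho 17-mer peptide substrate; Doses: one concentration, 20 µM, with 1.0% DMSO; Incubation: 45 min room-temperature reaction, 5 min colour, 30 min stabiliser; Signal: Phosphate-binding colour reagent, absorbance read at 630 nm.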
Scp-1 conf – Scp-1 phosphatase inhibitors, retest, confirmation, biochemical, colorimetric, single concentration; shares compounds with Scp-1 inhibitor; recombinant SCP-1 catalytic domain, phosphate release, malachite green absorbance; inhibition, % at 20 µM; 2,500 tested, 61% active; AID 540281, 2011;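 active means inhibition of at least 30% at 20 µM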;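 further: plate controls were DMSO with enzyme for no effect and buffer wells lacking enzyme for full effect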
MG interference – colorimetric readout interference by compounds, confirmation, artefact control for Scp-1 inhibitor project, biochemical, single concentration. Colorimetric interference counterscreen, malachite green absorbance 630 nm. 2,500 tested, under 10 active. shares compounds with Scp-1 inhibitor. apparent inhibition (interference), % at 20 µM. AID 540313, 2011;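 active means inhibition of at least 30% at 20 µM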;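 further: compounds added after enzyme reaction finished so only phosphate colour detection is probed; plate controls were DMSO wells with completed Scp-1 reaction for no effect and substrate wells lacking enzyme for full effect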
Scp1 DSF – Scp-1 binding by thermal shift, confirmation, orthogonal assay for Scp-1 inhibitor project, biophysical, differential scanning fluorimetry. shares compounds with Scp-1 inhibitor. Recombinant SCP1, Sypro Orange thermal shift Tm. thermal shift relative to vanadate control, % at 40 µM. 1,500 tested, 25% active;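 active means substances whose mean melting-temperature shift, as a percentage of the reference inhibitor's shift, reaches about 5.3%, limit read from the data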;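 further: 0% = Tm of DMSO wells and 100% = Tm with sodium orthovanadate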
DNMT1 interf DR – spectral interference with molecular beacon fluorescence, dose response, artefact control for DNMT1 inhibitor project, biochemical, fluorescent molecular beacon. spectral interference counter-screen. 200 tested, under 10 active. shares compounds with DNMT1 block. IC50, µM. AID 602382, 2012
DNMT1 inh conf – DNMT1 methyltransferase inhibitor retest, confirmation, biochemical, molecular beacon, fluorescence, single concentration; inhibition, % at 10 µM; shares compounds with DNMT1 block; AID 602385, 2012; 2,300 tested, 8% active; DNMT1 molecular beacon HinP1I cleavage;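 active means average inhibition of at least 30% in the single-concentration confirmation test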
Beacon interf – counter-screen for DNMT1 inhibitors: spectral interference | shares compounds with DNMT1 block | DNMT1 molecular beacon spectral interference counterscreen, fluorescence 485/520 | activation (fluorescence interference), % at 10 µM | 2,300 tested, 1% active;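 active means activation of at least 30% at 10 µM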;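 further: DNMT1 catalytic domain with a HinP1I cleavage step and a FAM/dabcyl DNA beacon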
STEP inh conf – STEP phosphatase inhibitor hit confirmation, biochemical, fluorescence intensity, single concentration; shares compounds with STEP block; recombinant STEP, OMFP fluorogenic substrate; inhibition, % at 20 µM; 520 tested, 32% active;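 further: 0% = enzyme with substrate plus DMSO and 100% = substrate without enzyme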
* hit, by the source's call; · = no result given. Unless noted, how the calls were made is not given here.

SMILES	DNMT1 block	Casp6 inh	SUMO1 PPI mod	STEP block	LMPTP inh	Scp-1 inhibitor	Scp-1 conf	MG interference	Scp1 DSF	STEP inh conf	others
O=C1CN(S(=O)(=O)c2cc(Br)ccc2Br)CCN1	2	3	-3	-1	-1	0	·	·	·	·
O=C1CCCN1CCCNC(=S)Nc1cccc2ccccc12	-11	1	-1	55*	2	5	-16	-18	·	6
O=C(COC(=O)/C=C/c1cccc(F)c1)NC1CC1	2	1	-9	-2	-1	-5	·	·	·	·
O=C(C[N+]1(CC#Cc2ccccc2)CCCCC1)c1ccccc1	1	-4	2	-1	-2	3	·	·	·	·
O=C(O)CN1C(=O)C2C3C=CC(C3)C2C1=O (stereo unspecified)	3	0	0	3	-1	-6	·	·	·	·
COc1ccc(-n2nc(C(=O)NCC(=O)Nc3ccccn3)c3ccccc3c2=O)cc1Cl	16	·	4	48*	15	63*	43*	-9	-5	32*
Cc1cccc(C)c1NC(=S)N(CCN1CCCCCC1)Cc1ccco1	-2	-4	-5	22	-1	-4	·	·	·	·
OC[C@@H]1[C@@H](c2ccc(C#CC3CC3)cc2)[C@@H]2CN(CCC(F)(F)F)CCCCN12	·	-3	·	·	·	·	·	·	·	·
COc1ccc(/C=N/N=C2/NC(=O)C(CC(=O)O)S2)cc1OCc1ccc(Cl)cc1Cl (stereo unspecified)	7	32	17	80*	4	66*	79*	-7	-10	35*
Cn1c2ccccc2c(=O)c2c(=O)n(C3CCCCCC3)c(C3CCCCC3)nc21	68*	2	-7	60*	12	97*	18	6	·	7	DNMT1 inh conf=1;Beacon interf=-5
Cc1nnc(NC(=O)Cc2cccs2)s1	13	·	5	2	1	26	·	·	·	·
Cc1ccc(N(C)S(=O)(=O)c2nnc(NC(=O)c3ccco3)s2)cc1	5	4	0	-1	-1	-2	·	·	·	·
COc1cccc(NC(=O)CSCc2cc(=O)n3nc(C4CC4)sc3n2)c1	2	-2	-2	-2	-2	-4	-17	-15	·	·
COc1ccc(OCC(=O)N/N=C(/C)Cc2ccccc2)cc1	0	-1	-1	-3	-1	-1	·	·	·	·
O=C(COC(=O)c1ccc([N+](=O)[O-])o1)Nc1cccc2ccccc12	-14	16	-12	0	0	6	·	·	·	·
O=[N+]([O-])c1ccc(/C=N/n2c(-c3cccnc3)n[nH]c2=S)cc1	4	·	-20	56*	43	60*	52*	-19	4	5
O=C1CCC[C@@H]2C[C@@]3(C[C@@H]4CCN1[C@H]24)Nc1cc([N+](=O)[O-])ccc1NC3=NC1CCCCC1	-5	1	-45	1	2	-4	·	·	·	·
COc1cccc(Nc2c(Nc3cccc(OC)c3)c(=O)c2=O)c1	67*	1	16	97*	78*	92*	68*	-11	2	23
Cc1cc(C(=O)N/N=C/c2ccc(-c3ccc([N+](=O)[O-])cc3Cl)o2)n[nH]1	-4	-1	68*	94*	69*	56*	68*	-21	8.7*	34*
CC(C)C[C@H](NC(=O)c1ccc(Cl)c(Cl)c1)C(=O)N1CCC[C@H]1C(=O)NCc1ccccc1	·	0	·	·	·	·	·	·	·	·
CCOC(=O)c1sc2nc3c(SCC(=O)O)cc(C(=O)c4ccccc4O)cn3c(=O)c2c1C	186*	11	102*	98*	93*	53*	59*	-7	7.5*	98*	DNMT1 interf DR=>99;DNMT1 inh conf=60*;Beacon interf=-2
CCOc1ccc(C(=O)Nc2ccc(NC(=O)c3ccccc3)c(C)c2)cc1[N+](=O)[O-]	29	-1	11	44*	5	78*	59*	-18	-19	-6
COc1cccc2cc(C(=O)NNC(=O)c3ccc(Br)cc3)c(=O)oc12	7	0	-11	82*	44	99*	55*	-13	0	0
O=C(CN1C(=O)NC2(CCCC2)C1=O)Nc1cccc(C(F)(F)F)c1	-1	-1	3	-2	1	-5	·	·	·	·
O=C(CCc1ccccc1)NNC(=O)c1ccc(NC(=O)c2ccccc2)cc1	29	·	0	42*	61*	57*	74*	-14	-16	95*
NC(=S)N/N=C/c1cccc(O)c1O	0	5	2	2	4	-3	·	·	·	·
O=C(/C=C/c1cccc([N+](=O)[O-])c1)Nc1ccc(NC(=O)c2cccs2)cc1	44	·	0	45*	56*	75*	74*	-10	15*	18
